ChEMBL document CHEMBL1133492, “Design, synthesis, and biological evaluation of fluoronitrophenyl substituted folate analogues as potential inhibitors of GAR transformylase and AICAR transformylase” (Bioorg Med Chem Lett, 2000)
The source made the active and inactive calls. The calls are words filed in the database; no cut-off is given here.

Experiments:
CCRF-CEM [1] = test: Cytotoxicity in the absence of hypoxanthine and presence of thymidine against CCRF-CEM cell line; format: functional, cell-based; conditions: Homo sapiens
Outline: (§1)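 CCRF-CEM cells were grown in purine- and pyrimidine-free medium, with thymidine and/or hypoxanthine added or omitted as each line specifies. The cytotoxic potency was reported as an IC50 (µM).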

[2] = molecular target: T1, Trifunctional purine biosynthetic protein adenosine-3 (Homo sapiens) (UniProt P22102); test: In vitro inhibitory activity against Glycinamide ribonucleotide transformylase (GAR Tfase+GAR) following 30 min pre-incubation at 250 uM concentration
T1 sequence (whole entry): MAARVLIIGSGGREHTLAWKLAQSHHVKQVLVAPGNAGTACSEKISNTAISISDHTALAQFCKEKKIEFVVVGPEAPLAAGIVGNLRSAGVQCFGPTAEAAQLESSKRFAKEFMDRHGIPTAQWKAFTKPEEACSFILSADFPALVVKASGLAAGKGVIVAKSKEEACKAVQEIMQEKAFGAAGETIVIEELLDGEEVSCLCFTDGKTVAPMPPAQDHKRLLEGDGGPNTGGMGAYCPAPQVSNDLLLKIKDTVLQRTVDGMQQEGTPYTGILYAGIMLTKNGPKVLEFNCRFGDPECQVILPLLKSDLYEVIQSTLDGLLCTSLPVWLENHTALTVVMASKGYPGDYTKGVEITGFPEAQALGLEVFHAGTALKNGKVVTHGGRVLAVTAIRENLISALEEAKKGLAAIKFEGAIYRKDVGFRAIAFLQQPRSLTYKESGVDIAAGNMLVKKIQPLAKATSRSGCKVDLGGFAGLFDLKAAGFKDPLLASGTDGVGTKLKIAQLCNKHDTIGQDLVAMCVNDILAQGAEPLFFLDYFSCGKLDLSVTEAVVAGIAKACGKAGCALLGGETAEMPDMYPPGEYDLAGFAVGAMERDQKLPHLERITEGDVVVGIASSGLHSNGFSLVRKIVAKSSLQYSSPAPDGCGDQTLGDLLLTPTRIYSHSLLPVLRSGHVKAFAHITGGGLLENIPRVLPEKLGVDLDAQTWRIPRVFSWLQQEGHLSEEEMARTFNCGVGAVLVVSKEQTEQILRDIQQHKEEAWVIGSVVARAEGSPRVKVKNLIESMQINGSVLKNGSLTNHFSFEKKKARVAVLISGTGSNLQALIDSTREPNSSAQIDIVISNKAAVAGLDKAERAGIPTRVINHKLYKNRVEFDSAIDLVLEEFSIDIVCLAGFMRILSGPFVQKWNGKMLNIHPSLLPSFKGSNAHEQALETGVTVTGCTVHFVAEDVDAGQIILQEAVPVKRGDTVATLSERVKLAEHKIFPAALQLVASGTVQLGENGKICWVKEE

[3] = molecular target: T1, Trifunctional purine biosynthetic protein adenosine-3 (Homo sapiens); test: In vitro inhibitory activity at 250 uM concentration against Glycinamide ribonucleotide transformylase (GAR Tfase) pre-incubation time (6 hr).
[4] = molecular target: T1, Trifunctional purine biosynthetic protein adenosine-3 (Homo sapiens); test: In vitro inhibitory activity against Glycinamide ribonucleotide transformylase (GAR Tfase) following 3 min pre-incubation at 250 uM concentration
[5] = molecular target: T1, Trifunctional purine biosynthetic protein adenosine-3 (Homo sapiens); test: In vitro inhibitory activity against Glycinamide ribonucleotide transformylase (GAR Tfase+GAR) pre-incubation of 6 hr at 250 uM concentration
CCRF-CEM [6] = test: Cytotoxicity in the presence of thymidine and hypoxanthine against CCRF-CEM cell line; format: functional, cell-based; conditions: Homo sapiens; outline: as §1
CCRF-CEM [7] = test: Cytotoxicity in the absence of thymidine and presence of hypoxanthine against CCRF-CEM cell line; format: functional, cell-based; conditions: Homo sapiens; outline: as §1
[8] = molecular target: T1, Trifunctional purine biosynthetic protein adenosine-3 (Homo sapiens); test: In vitro inhibitory activity against Glycinamide ribonucleotide transformylase (GAR Tfase+GAR) following 3 min pre-incubation at 250 uM concentration
[9] = molecular target: T2, Bifunctional purine biosynthesis protein ATIC (Homo sapiens, UniProt P31939); test: In vitro inhibitory activity against Aminoimidazole carboxamide ribonucleotide transformylase pre-incubed for 12 hr at 250 uM
T2 sequence (P31939 whole entry, looked up): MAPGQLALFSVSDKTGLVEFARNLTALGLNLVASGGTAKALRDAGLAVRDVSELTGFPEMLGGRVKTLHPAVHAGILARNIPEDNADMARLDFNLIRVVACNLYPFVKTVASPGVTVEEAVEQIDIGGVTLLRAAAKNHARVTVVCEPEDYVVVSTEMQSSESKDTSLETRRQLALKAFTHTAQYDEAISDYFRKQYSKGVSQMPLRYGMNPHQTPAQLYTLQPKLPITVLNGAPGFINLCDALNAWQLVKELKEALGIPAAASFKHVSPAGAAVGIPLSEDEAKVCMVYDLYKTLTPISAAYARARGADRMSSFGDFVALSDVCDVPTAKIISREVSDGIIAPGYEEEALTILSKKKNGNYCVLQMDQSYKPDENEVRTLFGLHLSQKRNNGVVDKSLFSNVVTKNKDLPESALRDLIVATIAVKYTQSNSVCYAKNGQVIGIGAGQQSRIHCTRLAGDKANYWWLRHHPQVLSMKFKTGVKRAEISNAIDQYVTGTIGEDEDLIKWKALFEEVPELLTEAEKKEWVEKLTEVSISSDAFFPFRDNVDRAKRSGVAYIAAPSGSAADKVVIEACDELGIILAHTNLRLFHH
Outline: (§2)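 The AICAR Tfase assay solution was pre-incubated with inhibitor (250 µM, or 25 µM where the line states) for 12 h at room temperature. The reaction was then started by adding AICAR, and enzyme inhibition was measured.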

CCRF-CEM [10] = test: Cytotoxicity in the absence of thymidine and hypoxanthine against CCRF-CEM cell line; format: functional, cell-based; conditions: Homo sapiens; outline: as §1
[11] = molecular target: T2, Bifunctional purine biosynthesis protein ATIC; test: In vitro inhibitory activity against Aminoimidazole carboxamide ribonucleotide transformylase pre-incubated for 12 hr at 250 uM; Not active.; outline: as §2
[12] = molecular target: T1, Trifunctional purine biosynthetic protein adenosine-3 (Homo sapiens); test: In vitro inhibitory activity against Glycinamide ribonucleotide transformylase (GAR Tfase) after 6 hr at 250 uM; Not active
[13] = molecular target: T1, Trifunctional purine biosynthetic protein adenosine-3 (Homo sapiens); test: In vitro inhibitory activity against Glycinamide ribonucleotide transformylase (GAR Tfase) after 30 min at 250 uM; Not active
[14] = molecular target: T1, Trifunctional purine biosynthetic protein adenosine-3 (Homo sapiens); test: In vitro inhibitory activity against Glycinamide ribonucleotide transformylase (GAR Tfase) after 3 min at 250 uM; Not active
[15] = molecular target: T1, Trifunctional purine biosynthetic protein adenosine-3 (Homo sapiens); test: In vitro activity against Glycinamide ribonucleotide transformylase (GAR Tfase) after 30 min at 25 uM
[16] = molecular target: T1, Trifunctional purine biosynthetic protein adenosine-3 (Homo sapiens); test: In vitro inhibitory activity against Glycinamide ribonucleotide transformylase (GAR Tfase) after 3 min at 25 uM; […]
[17] = molecular target: T1, Trifunctional purine biosynthetic protein adenosine-3 (Homo sapiens); test: In vitro inhibitory activity against Glycinamide ribonucleotide transformylase (GAR Tfase) after 6 hr at 25 uM
[18] = molecular target: T1, Trifunctional purine biosynthetic protein adenosine-3 (Homo sapiens); test: In vitro activity against Glycinamide ribonucleotide transformylase (GAR Tfase) after 3 min at 25 uM
[19] = molecular target: T1, Trifunctional purine biosynthetic protein adenosine-3 (Homo sapiens); test: In vitro inhibitory activity against Glycinamide ribonucleotide transformylase (GAR Tfase) after 30 min at 25 uM
[20] = molecular target: T1, Trifunctional purine biosynthetic protein adenosine-3 (Homo sapiens); test: In vitro inhibitory activity against Glycinamide ribonucleotide transformylase (GAR Tfase) after 1 hr at 25 uM
[21] = molecular target: T1, Trifunctional purine biosynthetic protein adenosine-3 (Homo sapiens); test: In vitro inhibitory activity against Glycinamide ribonucleotide transformylase (GAR Tfase) after 30 min at 25 uM; Not active

Structure (SMILES) | IC50 (CCRF-CEM [1]) | inhibition [2] | inhibition [3] | inhibition [4] | inhibition [5] | IC50 (CCRF-CEM [6]) | IC50 (CCRF-CEM [7]) | inhibition [8] | inhibition [9] | IC50 (CCRF-CEM [10]) | inhibition [11] | also measured
COC(=O)c1ccc(CN(CCc2c(N)nc(N)nc2O)c2cc(F)ccc2[N+](=O)[O-])cc1 | 66 µM | 62% | 12% | 78% | 47% | 72 µM | 72 µM | 81% | 94% | 72 µM |  | 
COC(=O)c1ccc(CN(CCc2c(N)nc(N)nc2O)c2cc(F)cc(F)c2[N+](=O)[O-])cc1 | 91 µM | 29% | 0% | 16% | 30% | > 100 µM | > 100 µM | 32% |  | > 100 µM | inactive | 
Nc1nc(N)c(CCCNc2cc(F)c(F)cc2[N+](=O)[O-])c(O)n1 | > 100 µM |  | 63% | 87% |  | 97 µM | 97 µM |  | 98% | 97 µM |  | inhibition [12]: inactive; inhibition [13]: inactive; inhibition [14]: inactive
COC(=O)c1ccc(CN(CCc2c(N)nc(N)nc2O)c2cc(F)c(F)cc2[N+](=O)[O-])cc1 | 13 µM | 31% | 2% | 17% | 22% | 11 µM | 11 µM | 35% |  | 12 µM | inactive | 
COC(=O)c1ccc(CN(CCCc2c(N)nc(N)nc2O)c2ccc([N+](=O)[O-])c(F)c2F)cc1 | 45 µM | 78% | 41% | 61% | 75% | 45 µM | 55 µM | 82% | 96% | 41 µM |  | 
COC(=O)c1ccc(CN(CCCc2c(N)nc(N)nc2O)c2cc(F)ccc2[N+](=O)[O-])cc1 | 43 µM | 44% | 0% | 70% | 8% | 30 µM | 55 µM | 75% |  | 45 µM | inactive | 
Nc1nc(N)c(CCCNc2cc(F)cc(F)c2[N+](=O)[O-])c(O)n1 | 97 µM |  | 53% | 80% |  | 94 µM | 97 µM |  |  | 97 µM | inactive | inhibition [12]: inactive; inhibition [13]: inactive; inhibition [14]: inactive
COC(=O)c1ccc(CN(CCc2c(N)nc(N)nc2O)c2ccc([N+](=O)[O-])c(F)c2F)cc1 | 61 µM | 85% | 30% | 68% | 67% | 67 µM | 36 µM | 79% | 73% | 48 µM |  | 
COC(=O)c1ccc(CN(CCc2c(N)nc(N)nc2O)c2cc(F)c([N+](=O)[O-])cc2[N+](=O)[O-])cc1 | 1.9 µM | 54% | 2% | 47% | 27% | 1.1 µM | 1.7 µM | 66% | 75% | 1.3 µM |  | 
COC(=O)c1ccc(CN(CCCc2c(N)nc(N)nc2O)c2cc(F)c(F)cc2[N+](=O)[O-])cc1 | 55 µM | 54% | 0% | 44% | 14% | 53 µM | 66 µM | 68% | 94% | 59 µM |  | 
Nc1nc2c(c(=O)[nH]1)C[C@@H](CCc1ccc(C(=O)N[C@@H](CCC(=O)O)C(=O)O)cc1)CN2 [LOMETREXOL] | 0.07 µM |  |  |  |  | > 100 µM | > 100 µM |  |  | 0.13 µM |  | 
COC(=O)c1ccc(CN(CCCc2c(N)nc(N)nc2O)c2cc(F)c([N+](=O)[O-])cc2[N+](=O)[O-])cc1 | 3.9 µM | 22% | 0% | 46% | 0% | 3.5 µM | 4.3 µM | 64% | 77% | 2.5 µM |  | % control activity remaining [15]: 77%; inhibition [16]: inactive; % control activity remaining [17]: 65%; % control activity remaining [18]: 83%; inhibition [19]: 83%; inhibition [20]: 2%
COC(=O)c1ccc(CN(CCCc2c(N)nc(N)nc2O)c2cc(F)cc(F)c2[N+](=O)[O-])cc1 | > 100 µM | 12% | 0% | 6% | 6% | > 100 µM | > 100 µM | 25% |  | > 100 µM | inactive | inhibition [21]: inactive; % control activity remaining [15]: 76%; inhibition [16]: inactive; % control activity remaining [18]: 78%; inhibition [20]: 39%; inhibition ([20]; in the assay text read “after 6 hr” for “after 1 hr”): 84%
